Measurements published in ChEMBL document CHEMBL1148647, “Structure-activity relationship studies on a series of novel, substituted 1-benzyl-5-phenyltetrazole P2X7 antagonists” (J Med Chem, 2006).
Calls of active or inactive are those of the source.

Assays:
THP-1 [1] = assay: Ability to block pore formation in human THP1 cells assessed as inhibition of YO-PRO-1 diiodide dye uptake; format: functional, cell-based
Summary of the method: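 Differentiated human THP-1 cells stimulated with agonist BzATP for 1 h in presence of test compound. Pore formation read as inhibition of cellular uptake of the impermeable dye YO-PRO-1 diiodide.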

P2X purinoceptor 7 [2] = target: T1, P2X purinoceptor 7 (Homo sapiens, UniProt Q99572); assay: Antagonist activity at human P2X7 receptor expressed in human 1321N1 cells assessed as inhibition of calcium flux by FLIPR; format: functional, cell-based
T1 sequence (Q99572 whole entry): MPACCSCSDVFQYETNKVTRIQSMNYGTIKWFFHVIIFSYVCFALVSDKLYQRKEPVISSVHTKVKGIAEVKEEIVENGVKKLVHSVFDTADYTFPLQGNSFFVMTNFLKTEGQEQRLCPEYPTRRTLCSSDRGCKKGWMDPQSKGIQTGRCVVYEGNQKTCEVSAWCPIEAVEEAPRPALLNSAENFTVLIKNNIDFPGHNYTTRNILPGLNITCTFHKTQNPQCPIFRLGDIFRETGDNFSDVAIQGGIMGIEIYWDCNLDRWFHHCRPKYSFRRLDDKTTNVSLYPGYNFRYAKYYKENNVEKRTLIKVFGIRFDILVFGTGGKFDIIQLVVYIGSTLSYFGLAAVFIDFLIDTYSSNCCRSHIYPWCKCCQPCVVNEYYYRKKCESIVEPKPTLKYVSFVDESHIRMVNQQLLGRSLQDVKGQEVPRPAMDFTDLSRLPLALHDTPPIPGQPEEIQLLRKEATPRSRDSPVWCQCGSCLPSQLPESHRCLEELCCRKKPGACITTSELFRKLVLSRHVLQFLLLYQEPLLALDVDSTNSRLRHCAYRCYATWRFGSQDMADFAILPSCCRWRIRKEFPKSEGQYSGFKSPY
Summary of the method: (§1)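 Recombinant P2X7 (human or rat) stably transfected into human 1321N1 astrocytoma cells lacking endogenous P2X receptor function. Fluo-4 calcium dye, FLIPR read-out. 5-min antagonist pretreatment, then BzATP agonist. IC50 determined.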

Rattus norvegicus [3] = assay: Reversal of mechanical allodynia in L5/L6 spinal nerve tight ligation model of neuropathic pain in ip dosed rat; format: functional
Summary of the method: (§2)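 Spinal nerve ligation (L5/L6, Chung) done 7-14 days before testing. Antagonist given ip at 10-300 µmol/kg. Von Frey hair applied 30 min after dosing. Paw withdrawal threshold on injured (left) side compared with contralateral paw. ED50 and maximal response relative to contralateral side derived.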

P2X purinoceptor 7 [4] = target: T2, P2X purinoceptor 7 (Rattus norvegicus, UniProt Q64663); assay: Antagonist activity at rat P2X7 receptor expressed in human 1321N1 cells assessed as inhibition of calcium flux by FLIPR; format: functional, cell-based; summary of the method: as §1
T2 sequence (Q64663 whole entry): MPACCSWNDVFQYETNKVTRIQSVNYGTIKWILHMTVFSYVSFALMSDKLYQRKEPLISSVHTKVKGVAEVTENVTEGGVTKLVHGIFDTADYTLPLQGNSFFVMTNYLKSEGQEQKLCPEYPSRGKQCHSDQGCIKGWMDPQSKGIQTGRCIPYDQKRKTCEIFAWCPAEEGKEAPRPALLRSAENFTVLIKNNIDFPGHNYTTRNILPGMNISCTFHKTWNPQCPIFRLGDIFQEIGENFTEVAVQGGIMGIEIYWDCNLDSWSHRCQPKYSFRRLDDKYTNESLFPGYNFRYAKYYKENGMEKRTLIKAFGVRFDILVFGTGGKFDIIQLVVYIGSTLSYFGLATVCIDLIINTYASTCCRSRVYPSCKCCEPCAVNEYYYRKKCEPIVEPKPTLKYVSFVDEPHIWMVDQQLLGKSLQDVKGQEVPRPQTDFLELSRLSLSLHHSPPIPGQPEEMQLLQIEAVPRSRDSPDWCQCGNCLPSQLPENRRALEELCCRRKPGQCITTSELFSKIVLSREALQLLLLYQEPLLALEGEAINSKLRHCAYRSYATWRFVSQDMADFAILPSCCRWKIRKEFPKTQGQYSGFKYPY

THP-1 [5] = assay: Inhibition of ILbeta production in human THP1 cells; format: functional, cell-based
Summary of the method: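 Human THP-1 cells differentiated with LPS and IFNγ, then stimulated with BzATP for 30 min in presence of test compound. Released IL-1β quantified by EIA.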

Rattus norvegicus [6] = assay: Reversal of mechanical allodynia in L5/L6 spinal nerve tight ligation model of neuropathic pain in ip dosed rat relative to control; format: functional; summary of the method: as §2
[7] = Oral bioavailability in rat at 10 umol/kg, ip; format: ADME, organism-based; conditions: in vivo, intraperitoneal, read-out: Activity
[8] = Half life in rat at 10 umol/kg; format: ADME, organism-based; conditions: in vivo
Rattus norvegicus [9] = assay: Impairment of motor function in rat by rotarod assay up to 300 umol/kg, ip; format: functional, organism-based
Summary of the method: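 Accelerating rotarod, ip dosing up to 300 µmol/kg. Time for the animal to fall from the rod recorded.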

| Structure (SMILES) | IC50 (THP-1 [1]) | IC50 (P2X purinoceptor 7 [2]) | IC50 (P2X purinoceptor 7 [4]) | further results |
| --- | --- | --- | --- | --- |
| COc1cccc(-c2nnnn2Cc2ccccc2Cl)c1OC | > 10000 nM | 3980 nM |  |  |
| Clc1cccc(-c2nnnn2Cc2cccnc2)c1Cl | 200 nM |  | 316 nM | ED50 (Rattus norvegicus [3]): 76 µmol/kg; IC50 (THP-1 [5]): 398 nM; Activity (Rattus norvegicus [6]): 78%; bioavailability [7]: 19%; half-life [8]: 1 h; Activity (Rattus norvegicus [9]): inactive |
| c1ccc(Cn2nnnc2-c2ccncc2)cc1 |  | 31600 nM |  |  |
| FC(F)(F)c1cccc(-n2nnnc2Cc2cccnc2)c1Cl | 50.1 nM | 12.6 nM | 50.1 nM | IC50 (THP-1 [5]): 25.1 nM |
| Fc1cccc(-c2nnnn2Cc2cccnc2)c1C(F)(F)F |  | 631 nM |  |  |
| c1ccc(-c2nnnn2Cc2cccnc2)cc1 | > 10000 nM | 25100 nM |  |  |
| Clc1ccc(-c2nnnn2Cc2cccnc2)c(Cl)c1Cl | 1350 nM | 200 nM |  |  |
| Clc1cccc(-c2nnnn2Cc2cccnc2)c1 | > 10000 nM | 7940 nM |  |  |
| Cc1ccccc1Cn1nnnc1-c1cccc(Cl)c1Cl | 126 nM | 15.8 nM | 63.1 nM | IC50 (THP-1 [5]): 158 nM |
| Fc1ccc(-n2nnnc2Cc2cccnc2)c(Cl)c1Cl |  | 25.1 nM | 100 nM | IC50 (THP-1 [5]): 39.8 nM |
| Fc1c(-c2nnnn2Cc2cccnc2)cccc1C(F)(F)F | 501 nM | 63.1 nM | 79.4 nM | IC50 (THP-1 [5]): 501 nM |
| Fc1ccc(-n2nnnc2Cc2cccnc2)c(Cl)c1C(F)(F)F | 158 nM | 20 nM |  |  |
| c1ccc(Cn2nnnc2-c2cccc3cccnc23)cc1 |  | 25100 nM |  |  |
| Clc1cccc(-n2nnnc2Cc2cccnc2)c1Cl | 398 nM | 100 nM |  |  |
| Clc1cccc(-c2nnnn2Cc2ccccc2)c1Cl | 501 nM | 39.8 nM | 79.4 nM |  |
| FC(F)(F)c1cccc(-c2nnnn2Cc2cccnc2)c1Cl | 158 nM | 12.6 nM | 63.1 nM | IC50 (THP-1 [5]): 79.4 nM |
| Cc1ccccc1Cn1nnnc1-c1cccc(C)c1C | 1260 nM | 251 nM |  |  |
| Clc1ccccc1-c1nnnn1Cc1cccnc1 |  | 15800 nM |  |  |
| Clc1ccc(Cl)c(-c2nnnn2Cc2cccnc2)c1 | > 10000 nM | 15800 nM |  |  |
| Cc1nc(C)c(Cn2nnnc2-c2cccc(Cl)c2Cl)s1 | 251 nM | 50.1 nM | 1260 nM |  |
| Clc1cccc(-c2nnnn2Cc2ccncc2)c1Cl | 2000 nM | 794 nM | 3160 nM | IC50 (THP-1 [5]): 20000 nM |
| Fc1ccc(-c2nnnn2Cc2cccnc2)c(Cl)c1Cl | 398 nM | 12.6 nM |  |  |
| Clc1cccc(-c2nnnn2CCc2cccnc2)c1Cl | > 10000 nM | 12600 nM |  |  |
| Clc1c(-c2nnnn2Cc2ccccc2)ccc(N2CCCC2)c1Cl |  | > 10000 nM |  |  |
| Clc1cccc(-c2nnnn2Cc2ccccn2)c1Cl | 2000 nM | 501 nM |  |  |
| Clc1ccc(-c2nnnn2Cc2cccnc2)cc1Cl | 7940 nM | 3980 nM |  |  |
| O=C(NCC12CC3CC(CC(C3)C1)C2)c1cccc(Cl)c1Cl |  | 63.1 nM |  |  |
| c1ccc(Cn2nnnc2-c2cccc3ncccc23)cc1 | > 10000 nM | 15800 nM |  |  |
| Cc1ncccc1Cn1nnnc1-c1cccc(Cl)c1Cl | 200 nM | 31.6 nM | 200 nM | IC50 (THP-1 [5]): 158 nM |
| Cc1noc(C)c1Cn1nnnc1-c1cccc(Cl)c1Cl | 794 nM | 158 nM |  |  |
